Here are results for four molecules from publication PMC4544744 (Nature chemical biology, 2015).

One experiment has as its system DcpS. The conditions noted are these: cited from earlier work.
For experiment [1], the target named is Dcs1p WT (H268N), full length (Saccharomyces cerevisiae, UniProt Q06151, H268N). Nature of the experiment: ITC. It counts as binding, S. cerevisiae. In a few lines: (§1)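 Recombinant yeast Dcs1p carrying H268N, full length or C-terminal domain, purified by Ni-NTA, TEV cleavage and size exclusion. ITC at 25°C: m7GpppG or m7GMP injected into 0.5 mM enzyme solution.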

Experiment [2] has as its target T1, Dcs1p WT (H268N) (Saccharomyces cerevisiae, UniProt Q06151, H268N). The experiment can be described thus: Methyl NMR spectra, formation of asymmetric conformation. On the set-up: species or system S. cerevisiae.
Experiment [3] has as its system Dcs1p K126A. The experiment can be described thus: 31P NMR degradation. The format is biochemical, S. cerevisiae. The conditions noted are these: high substrate excess.
A further experiment has as its system WT Dcs1p. Nature of the experiment: 31P NMR degradation. The format is biochemical, S. cerevisiae. An outline of the steps: (§2)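 Recombinant S. cerevisiae Dcs1p, expressed in E. coli BL21(DE3) codon plus and purified by Ni-NTA, TEV tag cleavage and size exclusion into 25 mM Hepes pH 8.0, 25 mM NaCl made in 100% D2O. 0.5 mM m7GpppG mixed with 50 nM enzyme at 27°C. Successive 31P spectra recorded over several hours, following substrate conversion to m7GMP and GDP.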

In experiment [4] the target is T1, Dcs1p WT (H268N). Nature of the experiment: NMR titration. On the set-up: species or system S. cerevisiae. The note with it: Kd open site (second binding event), determined using NMR. An outline of the steps: (§3)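 Deuterated, Ile/Met methyl-labelled Dcs1p (H268N), 0.25 mM dimer in D2O buffer pH 8.0 at 27°C. Methyl-TROSY spectra recorded during stepwise m7GpppG addition, up to 20 molar equivalents (5 mM). Peak positions and intensities from all titration points fitted simultaneously to a sequential two-site binding model. Kd given as mean ± s.d. from Monte Carlo simulations varying data within their errors.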

For another experiment, the system named is Dcs1p Y94A. Nature of the experiment: 31P NMR degradation. The format is biochemical, S. cerevisiae. The note with it: Y94A enzyme; 31P NMR time series, 14 h. An outline of the steps:
as §2

For experiment [5], the target named is T2, Dcs1p K126A (H268N) (Saccharomyces cerevisiae, UniProt Q06151, H268N/K126A). The experiment can be described thus: NMR titration. On the set-up: species or system S. cerevisiae. The note with it: Kd open site (second binding event), determined using NMR. An outline of the steps:
as §3

In experiment [6] the target is T2, Dcs1p K126A (H268N). The experiment can be described thus: ITC. It counts as binding, S. cerevisiae. In a few lines:
as §1

Experiment [7] has as its target T1, Dcs1p WT (H268N). Nature of the experiment: Longitudinal exchange NMR, domain flipping motions. On the set-up: species or system S. cerevisiae. An outline of the steps: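 Methyl-TROSY longitudinal exchange spectra recorded with m7GpppG at 1:1, 1:2.5, 1:5 and 1:20 molar ratios. Mixing times 3–1000 ms. Rates fitted from auto- and cross-peak intensities versus mixing time.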

For experiment [8], the system named is Dcs1p K126A. Nature of the experiment: Longitudinal exchange NMR, domain flipping motions. On the set-up: species or system S. cerevisiae.

“And” between values parts separate entries of the source, which are not always exact repeats. Identical values can stand only once. A value given as a limit tells only on which side of the number the result lay.

T1 sequence (Q06151 whole entry H268N): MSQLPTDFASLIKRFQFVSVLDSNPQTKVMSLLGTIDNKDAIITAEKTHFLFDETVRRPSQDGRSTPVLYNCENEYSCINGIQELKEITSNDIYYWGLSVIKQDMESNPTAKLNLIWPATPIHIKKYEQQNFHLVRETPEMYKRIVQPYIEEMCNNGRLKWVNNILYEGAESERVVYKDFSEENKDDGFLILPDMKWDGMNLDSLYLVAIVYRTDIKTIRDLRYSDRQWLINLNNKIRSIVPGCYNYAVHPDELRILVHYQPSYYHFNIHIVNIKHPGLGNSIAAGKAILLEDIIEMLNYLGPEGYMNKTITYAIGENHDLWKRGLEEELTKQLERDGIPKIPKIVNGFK
Sequence of Dcs1p WT (H268N), full length (Q06151 whole entry H268N, the tested form may be a part): as the sequence (Q06151 whole entry H268N) above
T2 sequence (Q06151 whole entry K126A/H268N): as the sequence (Q06151 whole entry H268N) above, with K126A counted along it

Take `C[n+]1cn([C@@H]2O[C@H](COP(=O)(O)OP(=O)(O)O)[C@@H](O)[C@H]2O)c2nc(N)[nH]c(=O)c21` [m^7GDP, 7-methylguanosine diphosphate]: the hydrolysis result in the experiment with DcpS was “not hydrolysed efficiently”.
For orientation: Kd means the equilibrium constant for the complex coming apart. The low end stands for higher affinity, the high end for lower affinity. On to `C[n+]1cn([C@@H]2O[C@H](COP(=O)([O-])O)[C@@H](O)[C@H]2O)c2nc(N)[nH]c(=O)c21` [m7GMP, m^7G monophosphate], for which binding in experiment [1] (Kd (single-step binding, closed binding site), ITC, DcpS H268N) was characterised by a dissociation constant (Kd) of 1.1 ± 0.6 µM. In addition, the “factor weaker interaction with closed binding site than the substrate” value in experiment [1] (product vs substrate) stood at 4. In addition, the “interaction with the second, open binding site” value in experiment [1] (using ITC and NMR) is on record as “not able to detect an interaction”. For the same molecule, on Dcs1p WT (H268N) [2], the “formation of asymmetric conformation” value was “preserves the asymmetric form of the complex”.
As to `C[n+]1cn([C@@H]2O[C@H](COP(=O)([O-])OP(=O)(O)OP(=O)(O)OC[C@H]3O[C@@H](n4cnc5c(=O)[nH]c(N)nc54)[C@H](O)[C@@H]3O)[C@@H](O)[C@H]2O)c2nc(N)[nH]c(=O)c21` [m7GpppG], the “Turnover rate (kcat)” value with Dcs1p K126A [3] is given as 0.48 s^−1 under high substrate excess; with WT Dcs1p (high substrate excess, 0.5 mM substrate, 50 nM enzyme, 27°C), 0.27 s^−1 under high substrate excess. Also, the Kd at Dcs1p WT (H268N) [4] came to 105 µM; on Dcs1p K126A (H268N) [5] it was 196 µM; at Dcs1p K126A (H268N) [6], 0.24 µM. Further, the “enzymatic turnover / hydrolysis” value with Dcs1p Y94A is given as “did not detect enzymatic turnover”. Besides, the “domain flipping (exchange) rate” value at Dcs1p WT (H268N) [7] (20-fold excess of substrate over dimeric enzyme, inactive H268N) was 35.4 (± 4.8) s^−1 and 35.4 s^−1. Further, the Flipping rate at Dcs1p WT (H268N) [7] (low substrate excess) was 8 Hz; with Dcs1p K126A [8] (K126A (H268N), under high and low substrate excess), < 1 Hz under high and low substrate excess. Also, the domain flipping rate entry in the experiment on Dcs1p K126A [8] (K126A, substrate excess, based on detection limit of the experiment) is listed as “less than 1 s^−1”.
`Nc1nc2c(ncn2[C@@H]2O[C@H](COP(=O)(O)OP(=O)(O)OP(=O)(O)OC[C@H]3O[C@@H](n4cnc5c(=O)[nH]c(N)nc54)[C@H](O)[C@@H]3O)[C@@H](O)[C@H]2O)c(=O)[nH]1` [GpppG]: the “enzymatic turnover / hydrolysis” value in the experiment with WT Dcs1p (WT enzyme, 31P NMR time series, 14 h) is given as “did not detect enzymatic turnover”. For the same molecule, on Dcs1p WT (H268N) [2], the “formation of asymmetric conformation” value is reported as “observed no resonances corresponding to the asymmetric conformation”.
